Assay outcomes (PubChem)
Sampled rows, rich in hits. Any-hit rate of the full collection: about 3.7%.
Exocytosis inh: lytic granule exocytosis inhibition; AID 651702; inhibition, % at 10 µM; hit rate 0.66% among 360,000; TALL-104 LAMP-1 surface exposure, flow cytometry; cells stimulated with thapsigargin and PMA;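 active = inhibition above about 55%, limit read from the data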
MC4R antagonist: human MC4R antagonism in cAMP assay; inhibition, % at 6.5 µM; hit rate 0.48% among 360,000; MC4R-expressing cells, MTII-stimulated cAMP, LANCE TR-FRET; P32245; AID 540295;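 active = inhibition above its plate's cutoff, the mean of tested wells on that plate plus 3 SD, cut at about 29% in these data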;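 also: 0% = Melanotan II alone and 100% = Melanotan II plus saturating MCL0020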
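System – human MC4R-expressing U2OS cells · Also added – Melanotan II · Dosing – one concentration, 6.5 µM nominal · Timing – 30-min compound, 1-h challenge, 1-h detection, room temperature · Measured by – Eu-cAMP/anti-cAMP TR-FRET, emission 671 nm · Replicates – singlicate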
Myeloid diff MLP: promotes myeloid progenitor differentiation; calls only at 10 µM; ER-HoxA9 myeloid progenitors, lysozyme-GFP differentiation, flow cytometry; hit rate 1% among 360,000;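 active = normalized GFP-positive differentiation at or above the plate's own cutoff, the solvent-only control mean plus 3 SD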;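 also: cells exposed to compound for four days before flow analysis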
MC4R ag barr: activates human MC4R beta-arrestin recruitment | P32245 | U2OS MC4R beta-arrestin complementation, luminescence; percent of melanotan II response, DMSO zero | activation, % at 8.9 µM | hit rate 0.98% among 360,000;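 active = activation above a per-plate cutoff, the mean activation of sample wells on that plate plus 3 SD, cut at about 8% in these data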
EBI2 antag: antagonists of human EBI2 receptor; P32249; EBI2 beta-arrestin recruitment, luminescence, 7a,25-OHC stimulated; inhibition, % at 5 µM; hit rate 0.81% among 360,000; AID 651636; in the data active = inhibition above about 38%;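 also: enzyme fragment complementation signal reports receptor beta-arrestin coupling in cells; 0% = agonist plus DMSO wells and 100% = wells without agonist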
Target sequence (P32249 whole entry, looked up, the tested form may be a part): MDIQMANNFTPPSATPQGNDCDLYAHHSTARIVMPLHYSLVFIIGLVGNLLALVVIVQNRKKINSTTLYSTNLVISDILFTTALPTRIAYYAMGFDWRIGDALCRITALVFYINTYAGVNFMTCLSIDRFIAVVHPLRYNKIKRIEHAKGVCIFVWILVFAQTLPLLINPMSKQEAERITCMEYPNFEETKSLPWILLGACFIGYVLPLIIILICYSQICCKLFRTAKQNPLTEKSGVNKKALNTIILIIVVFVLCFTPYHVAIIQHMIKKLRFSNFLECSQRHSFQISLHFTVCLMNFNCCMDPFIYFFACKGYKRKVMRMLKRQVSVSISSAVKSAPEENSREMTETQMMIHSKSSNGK
The depositor's hits bear a star; i = inactive; ? = inconclusive; nt = not tested or not shown; + = active, no number.

SMILES	Exocytosis inh	MC4R antagonist	Myeloid diff MLP	MC4R ag barr	EBI2 antag
Cn1nc(C(F)(F)F)c(-c2ccc(Br)cc2)c1NC(=O)c1nccnc1C(=O)O	-1	1	i	1	5
CC(C)c1ccc(NC(=O)c2ccc(NS(C)(=O)=O)cc2)cc1	-1	18	+	-2	9
Cc1cccc(C)c1-n1nnnc1C(c1ccnc2ccccc12)N1CCCC1 (stereo not drawn)	2	nt	i	nt	6
O=C1/C(=C\c2ccc(O)cc2)SC(=S)N1Cc1ccccc1	1	-11	+	-3	17
CCCCC(=O)N1CCCC(C(=O)OCC)C1 (stereo not drawn)	1	11	+	1	15
CCOC(Cn1c(SCC(=O)Nc2cc(C)on2)nc2ccccc2c1=O)OCC	0	1	i	-2	-11
Cc1ccc2[nH]c3c(=O)n(CCN4CCOCC4)cnc3c2c1	-3	13	i	-2	-8
COc1ccc(CCNC(=O)CSc2nnc3ccc(-c4cccnc4)nn23)cc1	6	4	i	-1	17
Cn1c(C(=O)N2CCN(c3ccc(Cl)cc3)CC2)cc2c(=O)[nH]c3ccccc3c21	3	-4	i	0	83*
O=C(CSc1nc2ncc(Cl)cc2[nH]1)c1c[nH]c2ccccc12	0	5	+	4	-8
C[C@]12CCC3C(CC[C@H]4CC(O)CC[C@]34C)C1CC/C2=N/NC(=O)c1ccncc1 (stereo partly drawn)	7	-7	+	-1	0
COc1cccc2c1-c1c(O)cccc1C2=O	11	-1	i	0	6
Cc1noc(-c2ccccc2)c1NC(=O)Nc1ccc2nc([C@H]3C[C@H](O)[C@@H](CO)O3)[nH]c2c1	-5	10	i	0	-2
O=C(Nc1ccc([N+](=O)[O-])cc1)c1cc(Cl)sc1Cl	2	-3	+	1	1
CC1(NC(=S)Nc2ccccc2)CCS(=O)(=O)C1 (stereo not drawn)	-4	1	i	9.1*	-14
CC(=O)c1cc(C(=O)N2CCc3c([nH]c4ccccc34)C2C2CCCCC2)[nH]n1 (stereo not drawn)	4	0	+	-4	-21
O=C(O)c1cccc(S(=O)(=O)Nc2ccccc2C(=O)NCCc2ccccc2)c1	-1	6	+	1	-16
COC(=O)c1ccc(COC(=O)C2CCN(S(=O)(=O)c3c(C)cc(C)cc3C)CC2)o1	-4	9	i	4	4
COc1ccccc1N1CCN(C(=O)C(C)NC(=O)c2ccco2)CC1 (stereo not drawn)	-1	8	i	-1	-16
CC(C)Oc1cccc(C(=O)NC(=S)Nc2ccc3c4c(cccc24)CC3)c1	0	4	+	-3	9
O=C(NCc1ccccc1Br)c1cccc2c1C(=O)c1ccc(N3CCC(Cc4ccccc4)CC3)cc1S2(=O)=O	-1	0	+	0	7
CCOc1cc(/C=N/NC(N)=O)ccc1OCC(=O)Nc1ccc(C)c(C)c1	2	13	i	-1	41
Cc1ccc(-c2nnc(Oc3cccc(C)c3)c3ccccc23)cc1	2	3	i	-2	9
Cc1nn(C)c(N)c1[N+](=O)[O-]	-1	-1	i	-2	-2
NC(=S)N/N=C/c1ccc(-c2ccccc2)o1	91*	1	i	-4	5
SMILES	Exocytosis inh	MC4R antagonist	Myeloid diff MLP	MC4R ag barr	EBI2 antag
O=C(c1cccc(C(F)(F)F)c1)C1CCCN(C(=O)c2cc(C3CC3)[nH]n2)C1 (stereo not drawn)	-2	3	+	-1	7
Cc1ccc(Oc2nc3ccccn3c(=O)c2/C=C(\C#N)C(=O)NC2CCS(=O)(=O)C2)cc1 (stereo not drawn)	74*	4	i	-2	30
Cc1c(NC(=O)CS(=O)(=O)c2ccccc2)c(=O)n(-c2ccccc2)n1C	-3	9	i	-2	-9
COCOc1ccc(-c2ncc(OC)nc2NC(=O)c2cc(C)oc2C)cc1	-4	2	i	-2	2
CN1CCCC1CCNc1ccc2sc3ccccc3c(=O)c2c1 (stereo not drawn)	0	1	+	1	-7
CC1(C)CNc2cc(N)ccc2S1	2	-10	+	-2	-16
O=C(c1ccccc1)c1nc2ccccc2n(CCCn2c(=O)c(C(=O)c3ccccc3)nc3ccccc32)c1=O	-6	-10	+	3	9
Cc1ccc2nc(C)cc(Nc3ccc([N+](=O)[O-])cc3)c2c1	83*	4	?	4	4
O=C(Nc1cc(C(F)(F)F)ccc1Cl)C1CCN(c2nnc(-n3cccc3)s2)CC1	0	2	nt	8.6*	0
CCc1ccc(N=Nc2ccc(O)c3[nH]cnc23)cc1	-5	-1	+	-1	-21
O=C(COc1ccccc1)Nc1ccc(CSc2ccccc2)cc1	-1	11	i	10*	3
OCC(O)CN1CCN(c2ccccc2)CC1 (stereo not drawn)	-1	2	+	-1	2
Cc1ccc2nc(Cl)c(/C=C/C(=O)c3ccco3)cc2c1	86*	13	i	0	-2
O=C(OCc1ccccc1)N1CCC2CC1c1ccc(Cl)cc12 (stereo not drawn)	1	1	+	1	5
CCOC(=O)[C@]12CCCC=C1N(CCC1=CCCCC1)C(=O)[C@H](CC(=O)NCc1cccc3ccccc13)C2	13	nt	i	nt	26
CN(C)CCCN(C(=O)c1ccc([N+](=O)[O-])o1)c1nc2cc3c(cc2s1)OCO3	48	-8	?	0	1
Cc1nc([N+](=O)[O-])c(Br)n1CC(=O)c1ccc2ccccc2c1	2	7	i	-2	55*
O=C(CSc1ccc2nnc(CCNC(=O)c3ccc(F)cc3)n2n1)NCC1CCCO1 (stereo not drawn)	14	-1	i	-2	4
CCN1CCN(CCCNC(=O)C2CCN(c3nnc(-n4cccc4)s3)CC2)CC1	-1	1	+	-2	3
COc1ccc(C(=O)Nc2nc3ccc(S(C)(=O)=O)cc3s2)cc1OC	-2	9	i	-1	2
COc1ccccc1Oc1ccc2c(c1)C(=O)N(c1cccc3ncccc13)C2=O	-8	5	i	-3	11
O=C(Cn1nnc(-c2ccc(F)cc2)n1)Nc1cccc(S(=O)(=O)N2CCCC2)c1	-1	18	i	-1	4
O=C(OCc1ccc(Br)cc1)c1cccnc1	-13	-7	i	0	-6
CN1C(=O)/C(=C/c2cc(N=Nc3ccccc3)ccc2O)SC1=S	8	5	i	-3	47*
Cn1nc(N2CCN(S(=O)(=O)c3ccccc3)CC2)c(=O)n(C)c1=O	-2	2	i	-3	-14
